Results reported in ChEMBL document CHEMBL1955865, “Synthesis of novel spirooxindole derivatives by one pot multicomponent reaction and their antimicrobial activity” (2012).
Converted amounts (≈) assume the structure as drawn.

Key:
[1] = Antifungal activity against Malassezia pachydermatis after 48 to 72 hrs by twofold serial dilution method; assay type: functional
Procedure, shortened: (§1)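 Broth two-fold serial dilution, 1000 to 15.62 µg/ml, with compound dissolved in 2% DMSO, in 96-well plates. Filamentous fungal spores came from 10-day SDA slants at 28 °C, and yeast from SDB grown 48 h at 28 °C. Incubation was 48-72 h at 28 °C. MIC was the lowest concentration with no visible fungal growth.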

Salmonella typhimurium [2] = assay: Antibacterial activity against Salmonella Typhimurium MTCC 1251 after 24 hrs by two-fold serial dilution method; assay type: functional, Salmonella enterica subsp. enterica serovar Typhimurium; settings: Salmonella enterica, MTCC 1251, 24 h
Procedure, shortened: (§2)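 Bacteria grown in Mueller Hinton broth for 24 h at 37 °C and diluted to about 10^4 CFU/ml. Compound in 2% DMSO was serially diluted two-fold (1000 to 15.62 µg/ml) in medium in 96-well plates and inoculated. Plates were incubated 24 h at 37 °C. 5 µl of broth was spotted onto MHA, and MIC was taken as the lowest concentration with no visible growth on agar.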

Klebsiella pneumoniae [3] = assay: Antibacterial activity against Klebsiella pneumoniae MTCC 109 after 24 hrs by twofold serial dilution method; assay type: functional; settings: MTCC 109, 24 h; procedure, shortened: as §2
Salmonella typhimurium [4] = assay: Ratio of ciprofloxacin MIC to compound MIC for Salmonella Typhimurium MTCC 1251; assay type: functional, Salmonella enterica subsp. enterica serovar Typhimurium
Botrytis cinerea [5] = assay: Antifungal activity against Botrytis cinerea after 48 to 72 hrs by twofold serial dilution method; assay type: functional; procedure, shortened: as §1
Klebsiella aerogenes [6] = assay: Antibacterial activity against Enterobacter aerogenes MTCC 111 after 24 hrs by twofold serial dilution method; assay type: functional; settings: MTCC 111, 24 h; procedure, shortened: as §2
Klebsiella pneumoniae [7] = assay: Antibacterial activity against Klebsiella pneumoniae MTCC 109 at 1000 ug/disc after 24 hrs by disc diffusion assay; assay type: functional; settings: MTCC 109, 24 h, read-out: IZ
Procedure, shortened: (§3)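 Disc diffusion on Mueller Hinton agar. Cultures (about 10^4 CFU/ml) were swabbed on and dried 10 min. Discs loaded at 1000 µg/disc were left 30 min at room temperature for diffusion, with a solvent negative control. Plates were incubated 24 h at 37 °C. Inhibition zones were measured in mm, and the experiment was done twice.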

Staphylococcus aureus [8] = assay: Ratio of ciprofloxacin MIC to compound MIC for methicillin-resistant Staphylococcus aureus; assay type: functional
Micrococcus luteus [9] = assay: Antibacterial activity against Micrococcus luteus after 24 hrs by twofold serial dilution method; assay type: functional; procedure, shortened: as §2
Proteus vulgaris [10] = assay: Antibacterial activity against Proteus vulgaris MTCC 1771 at 1000 ug/disc after 24 hrs by disc diffusion assay; assay type: functional; settings: MTCC 1771, 24 h, read-out: IZ; procedure, shortened: as §3
Staphylococcus aureus [11] = assay: Antibacterial activity against Staphylococcus aureus MTCC 96 after 24 hrs by twofold serial dilution method; assay type: functional; settings: MTCC 96, 24 h; procedure, shortened: as §2
[12] = tested on: Salmonella enterica subsp. enterica serovar Paratyphi B; assay: Antibacterial activity against Salmonella paratyphi B at 1000 ug/disc after 24 hrs by disc diffusion assay; assay type: functional; settings: read-out: IZ
Procedure, shortened: (§4)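 Disc diffusion on Mueller Hinton agar. Bacteria were grown 24 h at 37 °C in MHB and diluted to about 10^4 CFU/ml, swabbed onto plates and dried 10 min. Discs were loaded at 1000 μg/disc and held 30 min at room temperature for diffusion. Solvent served as negative control. After 24 h at 37 °C, inhibition zones were read in mm; run twice.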

Proteus vulgaris [13] = assay: Antibacterial activity against Proteus vulgaris MTCC 1771 after 24 hrs by twofold serial dilution method; assay type: functional; settings: MTCC 1771, 24 h; procedure, shortened: as §2
Staphylococcus aureus [14] = assay: Ratio of streptomycin MIC to compound MIC for methicillin-resistant Staphylococcus aureus; assay type: functional
Candida albicans [15] = assay: Antifungal activity against Candida albicans MTCC 227 after 48 to 72 hrs by twofold serial dilution method; assay type: functional; procedure, shortened: as §1
Staphylococcus aureus [16] = assay: Antibacterial activity against methicillin-resistant Staphylococcus aureus after 24 hrs by twofold serial dilution method; assay type: functional
Procedure, shortened: (§5)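 Broth microdilution in MHB following the standard bacterial reference method. Compound was dissolved in DMSO (2%) and serially diluted two-fold from 1000 to 15.62 µg/ml in 96-well plates, with an inoculum of about 10^4 CFU/ml. Streptomycin and ciprofloxacin were positive controls. After 24 h at 37 °C, 5 µl of broth was subcultured on MHA. MIC was the lowest concentration without visible growth on agar.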

Botrytis cinerea [17] = assay: Antifungal activity against Botrytis cinerea at 1000 ug/disc after 48 hrs by disc diffusion assay; assay type: functional; settings: read-out: IZ
Procedure, shortened: (§6)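 Fungal disc diffusion with inoculum from SDA spores (filamentous) or SDB culture (yeast). Test cultures were swabbed on agar, and discs at 1000 µg/disc were left 30 min at room temperature, with a solvent negative control. Plates were incubated 48 h at 27 °C. Zone of inhibition was measured in mm, and the experiment was repeated twice.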

Klebsiella aerogenes [18] = assay: Antibacterial activity against Enterobacter aerogenes MTCC 111 at 1000 ug/disc after 24 hrs by disc diffusion assay; assay type: functional; settings: MTCC 111, 24 h, read-out: IZ; procedure, shortened: as §3
Staphylococcus aureus [19] = assay: Antibacterial activity against methicillin-resistant Staphylococcus aureus at 1000 ug/disc after 24 hrs by disc diffusion assay; assay type: functional; settings: read-out: IZ; procedure, shortened: as §4
Candida albicans [20] = assay: Ratio of fluconazole MIC to compound MIC for Candida albicans MTCC 227; assay type: functional
[21] = tested on: Salmonella enterica subsp. enterica serovar Paratyphi B; assay: Antibacterial activity against Salmonella paratyphi B after 24 hrs by twofold serial dilution method; assay type: functional; procedure, shortened: as §5
Staphylococcus aureus [22] = assay: Antibacterial activity against Staphylococcus aureus MTCC 96 at 1000 ug/disc after 24 hrs by disc diffusion assay; assay type: functional; settings: MTCC 96, 24 h, read-out: IZ; procedure, shortened: as §3
Micrococcus luteus [23] = assay: Antibacterial activity against Micrococcus luteus at 1000 ug/disc after 24 hrs by disc diffusion assay; assay type: functional; settings: read-out: IZ; procedure, shortened: as §3
Salmonella typhimurium [24] = assay: Antibacterial activity against Salmonella Typhimurium MTCC 1251 at 1000 ug/disc after 24 hrs by disc diffusion assay; assay type: functional, Salmonella enterica subsp. enterica serovar Typhimurium; settings: Salmonella enterica, MTCC 1251, 24 h; read-out: IZ; procedure, shortened: as §3
Candida albicans [25] = assay: Antifungal activity against Candida albicans MTCC 227 at 1000 ug/disc after 48 hrs by disc diffusion assay; assay type: functional; settings: MTCC 227, 48 h, read-out: IZ; procedure, shortened: as §6
[26] = Antifungal activity against Malassezia pachydermatis at 1000 ug/disc after 48 hrs by disc diffusion assay; assay type: functional; procedure, shortened: as §6
Micrococcus luteus [27] = assay: Ratio of ciprofloxacin MIC to compound MIC for Micrococcus luteus; assay type: functional

SMILES: CC(=O)N1C(=O)C2(C3=C(CN2C)C(=O)c2ccccc2C3=O)c2ccccc21 (configuration not stated)
- MIC [1]: 15.6 µg/mL (≈ 41.9 µM)
- MIC (Salmonella typhimurium [2]): 15.6 µg/mL (≈ 41.9 µM)
- MIC (Klebsiella pneumoniae [3]): 15.6 µg/mL (≈ 41.9 µM)
- Ratio (Salmonella typhimurium [4]): >6.4
- MIC (Botrytis cinerea [5]): 125 µg/mL (≈ 336 µM)
- MIC (Klebsiella aerogenes [6]): 15.6 µg/mL (≈ 41.9 µM)
- zone of inhibition at 1000 µg/disc (Klebsiella pneumoniae [7]): 24 mm
- Ratio (Staphylococcus aureus [8]): >1.6
- MIC (Micrococcus luteus [9]): 15.6 µg/mL (≈ 41.9 µM)
- zone of inhibition at 1000 µg/disc (Proteus vulgaris [10]): 26 mm
- MIC (Staphylococcus aureus [11]): 31.2 µg/mL (≈ 83.9 µM)
- zone of inhibition at 1000 µg/disc [12]: 28 mm
- MIC (Proteus vulgaris [13]): < 15.6 µg/mL
- Ratio (Staphylococcus aureus [14]): >1.6
- MIC (Candida albicans [15]): 31.2 µg/mL (≈ 83.9 µM)
- MIC (Staphylococcus aureus [16]): 62.5 µg/mL (≈ 168 µM)
- zone of inhibition at 1000 µg/disc (Botrytis cinerea [17]): 15 mm
- zone of inhibition at 1000 µg/disc (Klebsiella aerogenes [18]): 21 mm
- zone of inhibition at 1000 µg/disc (Staphylococcus aureus [19]): 16 mm
- Ratio (Candida albicans [20]): >3.2
- MIC [21]: < 15.6 µg/mL
- zone of inhibition at 1000 µg/disc (Staphylococcus aureus [22]): 18 mm
- zone of inhibition at 1000 µg/disc (Micrococcus luteus [23]): 22 mm
- zone of inhibition at 1000 µg/disc (Salmonella typhimurium [24]): 24 mm
- zone of inhibition at 1000 µg/disc (Candida albicans [25]): 18 mm
- inhibition zone (IZ) [26]: 19 mm
- Ratio (Micrococcus luteus [27]): >6.4
